From PubChem BioAssay
Hits are enriched below; roughly 4.3% of the tested compounds scored in any of these assays.
SUMO HTRF inh = inhibitors of human SUMOylation (UBC9); AID 2006; HTRF SUMOylation assay, SAE1/SAE2 + UBC9, in vitro; inhibition, % at 35 µM; 0.36% of 290,000 active; in the data active means inhibition above about 50%, passing the limit was not always enough
Target sequence (P63279 whole entry, looked up): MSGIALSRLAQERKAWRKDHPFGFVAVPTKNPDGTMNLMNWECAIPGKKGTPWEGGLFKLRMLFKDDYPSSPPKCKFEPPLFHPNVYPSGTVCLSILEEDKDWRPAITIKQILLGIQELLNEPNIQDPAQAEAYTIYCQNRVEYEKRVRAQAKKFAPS
ALR inh = human ALR oxidase inhibition via reduced H2O2. purified ALR, DTT oxidation, H2O2 HRP-luminol luminescence. inhibition, % (concentration not given with the values). 3.8% of 290,000 active. AID 485317;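 active means mean replicate inhibition above about 79%, with every replicate also reaching it, limit read from the data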
UBC13 inh = blocks human UBC13 polyubiquitin chain formation | inhibition, % at 20 µM | 0.47% of 330,000 active | AID 485273 | TR-FRET | P61088; in the data active means inhibition above about 45%, passing the limit was not always enough
Target sequence (P61088 whole entry, looked up): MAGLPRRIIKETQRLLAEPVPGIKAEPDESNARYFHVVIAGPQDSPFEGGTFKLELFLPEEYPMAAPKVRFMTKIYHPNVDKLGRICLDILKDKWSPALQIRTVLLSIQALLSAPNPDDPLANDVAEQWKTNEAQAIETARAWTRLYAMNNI
RBBP9 inh = human RBBP9 hydrolase inhibition | recombinant RBBP9, FP-Rh probe fluorescence polarization | 0.2% of 220,000 active | inhibition, % at 7.94 µM;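 active means inhibition above the campaign mean of all tested compounds plus 3 SD, cut at about 14% in these data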;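 further: plate controls were DMSO wells with RBBP9 for no effect and wells lacking RBBP9 protein for full effect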
Target sequence (O75884 whole entry, looked up): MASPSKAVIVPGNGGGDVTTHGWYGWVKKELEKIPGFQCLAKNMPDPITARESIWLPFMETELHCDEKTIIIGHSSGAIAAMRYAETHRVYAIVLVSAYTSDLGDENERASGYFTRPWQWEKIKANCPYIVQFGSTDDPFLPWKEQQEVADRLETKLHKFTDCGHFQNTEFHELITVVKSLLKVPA
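Test system – recombinant human RBBP9 · Input – RBBP9 2.5 µM in dispensing solution, pre-mixing · Medium – Tris buffer pH 8.0, NaCl, Pluronic · Schedule – preincubation 30 min plus labeling 45 min at 25 °C · Measured by – fluorescence polarization · Measure – % inhibition · Controls – DMSO and no-protein wells · Replicates – one well per compound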
Rin1 Abl inh = human Rin1-Abl interaction inhibition | AID 588664 | inhibition, % at 7.35 µM | TR-FRET Rin1/Abl binding, biochemical | 0.4% of 360,000 active; in the data active means inhibition above about 5%, passing the limit was not always enough
PREPL inhibitor = inhibitors of human prolyl oligopeptidase-like enzyme PREPL; Q4J6C6; recombinant PREPL, fluorescence polarization activity-based probe; 0.68% of 320,000 active; AID 2751; inhibition, % at 5.96 µM; in the data active means inhibition above about 43%;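 further: 0% = enzyme with DMSO and 100% = wells lacking enzyme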
An asterisk follows results filed as active; . = no result shown.

SMILES	SUMO HTRF inh	ALR inh	UBC13 inh	RBBP9 inh	Rin1 Abl inh	PREPL inhibitor
N/C(=N\O)c1ccc(NC(=O)c2ccc(Br)o2)cc1	6	98*	5	-2	1	1
CCN(CC)CCn1c2c(c(SCC(=O)Nc3nc(C)cs3)nc1=O)CCCC2	.	98*	-3	.	-1	14
C=CCN1C=CC(=CC=C(C#N)C#N)C=C1	-9	99*	-306	5	-26	-2
Cc1nn(-c2ccccc2)c(C)c1C(=O)OCC(=O)Nc1ccccc1F	.	0	3	.	0	-4
O=c1[nH]cc(S(=O)(=O)NCc2ccccc2)c(=O)[nH]1	.	.	-1	.	-3	4
O=C(c1ccccc1)C(CCC(CN1CCOCC1)C(=O)c1ccccc1)CN1CCOCC1 (stereo unspecified)	-9	98*	-2	0	-1	5
O=C(Nc1ccc(O)cc1)C1CCCO1 (stereo unspecified)	10	99*	-1	-3	2	1
CC(=O)Oc1ccc2nc(-c3ccc(Br)o3)oc(=O)c2c1	-2	80*	17	.	-2	-8
N#Cc1ccccc1OCC(=O)Nc1c(C(=O)C2CC2)oc2ccccc12	4	90*	10	-2	2	-6
O=S(=O)(Nc1c(O)ccc2ccccc12)c1cccc2ccccc12	.	87*	-14	.	-2	6
C=CCn1c(SCC(=O)c2ccc(Cl)cc2)nnc1-c1ccc2c(c1)OCO2	13	92*	0	-6	5	-2
CCCC(=O)Nc1sc2c(c1C(=O)Nc1ccccn1)CCCC2	6	97*	-2	-4	1	-3
CC/C(C)=N/Nc1nc(-c2cc3cccc(OC)c3oc2=O)cs1	29	98*	-13	9	-7	19
O=C(CCN1CCC(c2ccccc2)C1)c1ccccc1 (stereo unspecified)	15	10	-5	1	4	13
CC(=O)c1ccc(N2CCN(CC(=O)Nc3ccccc3C(=O)NC3CC3)CC2)c(F)c1	.	-1	19	.	3	4
CCCCNC(=O)C1CCN(Cc2ccc(OCc3ccccc3)cc2)CC1	9	-12	-7	-8	6	9
CCCCc1ccc(C2C(C#N)=C(N)SC(N)=C2C#N)s1	12	98*	-20	-7	.	14
COc1cccc(-c2n[nH]c(=S)n2Cc2ccco2)c1	15	-4	2	-2	-7	-8
CC1CCN(S(=O)(=O)c2cc3c4c(c2)C(C)C(=O)N4CCC3)CC1 (stereo unspecified)	.	-2	-1	.	1	16
O=C1C=C(Nc2ccc(O)cc2)CC(c2ccco2)C1 (stereo unspecified)	9	99*	8	-9	-1	9
Cc1oc(-c2ccccc2Cl)nc1CS(=O)CC(=O)NCc1ccccc1Cl (stereo unspecified)	-4	99*	9	.	0	-11
CN(C)c1ccc(/C=N/NC(=O)C(=O)N2CCCCCC2)cc1	9	99*	-6	.	-3	15
CC(=O)Nc1ccc(NC(=O)C(C)OC(=O)C2CCCCC2)cc1 (stereo unspecified)	.	-2	8	.	2	-1
C/C(=N\Nc1ccc([N+](=O)[O-])cc1)c1ccc(O)cc1	12	99*	-118	4	-2	14
COc1ccc(OCC(=O)Sc2ccc(C)cc2)cc1	-6	98*	13	-5	-1	5
SMILES	SUMO HTRF inh	ALR inh	UBC13 inh	RBBP9 inh	Rin1 Abl inh	PREPL inhibitor
N#Cc1ccccc1CN1C(=O)S/C(=C/c2cccn2-c2ccc(C(=O)O)cc2)C1=O	14	98*	-19	6	-1	1
COc1ccc(C(C#N)CC(=O)c2ccc3c(c2)OCO3)cc1OC (stereo unspecified)	.	.	.	.	-7	.
COc1ccc(-n2c(SCC(=O)Nc3ccc(NC(C)=O)cc3)nc3ccccc3c2=O)cc1	8	.	-1	.	1	37
CCCS(=O)(=O)NC(=O)C1(C)CCCN(C(=O)CSc2ccccc2)C1 (stereo unspecified)	.	.	.	.	-5	.
COc1ccc(-c2nc(SC(C)C(=O)Nc3ccc(NC(C)=O)cc3)n[nH]2)cc1 (stereo unspecified)	.	98*	0	.	0	-5
Cn1c(SCC(=O)c2ccc3c(c2)NC(=O)CO3)nc2ccccc21	-17	.	-9	-5	-1	11
CN(C(=O)c1cccc(NC(=O)Cc2cccc([N+](=O)[O-])c2)c1)C1CC1	.	-6	18	.	1	9
CCOc1cc(/C=C2\N=C3CCCCCN3C2=O)ccc1O	-1	99*	-41	-7	-2	12
COc1ccccc1NC(=O)c1cnc(SCC(=O)NCCc2ccccc2)n(C)c1=O	.	-4	21	.	1	2
CCc1cc(SC#N)cc(CC)c1NC(=O)CCl	2	99*	10	-7	4	-5
N#CC1=C(N)n2c(s/c(=C\c3cccs3)c2=O)=C(C#N)C1c1cccs1 (stereo unspecified)	38	99*	-54	-8	-3	5
CC(C)OCCCNC(=O)c1sc(=S)n(C)c1N	37	.	-2	-10	0	-2
CCN(CC)C(=O)C1=C(C)N(Cc2ccc(OC)cc2)C(=O)C(CC(=O)NCc2cccc3ccccc23)C1 (stereo unspecified)	.	.	.	.	4	.
COc1cc(/C=C(\NC(C)=O)C(=O)O)cc(OC)c1OC	6	-13	11	0	-1	-4
O=C1CC[C@@H](C(=O)N2CSC[C@@H]2C(=O)Nc2cccc(C(F)(F)F)c2)N1	.	.	.	.	-1	.
Cc1cc(C)c(NC(=O)CN2CCN(c3ccccn3)CC2)c(C)c1	-7	-15	-2	.	2	4
COCCNC(=O)C1(C)CCCN(C(=O)c2cccc(C(F)(F)F)c2)C1 (stereo unspecified)	.	.	.	.	2	.
Clc1ccc(CNc2ccccc2NCc2ccc(Cl)nc2)cn1	14	.	17	0	2	12
Cc1cc(C)c(S(=O)(=O)Nc2ccc(N(C)C)cc2)c(C)c1-n1cnnn1	9	99*	-2	.	0	20
Cc1ncc(CSc2nc3ccccc3[nH]2)c(N)n1	0	88*	4	-5	-1	6
O=C(CN1C(=O)c2ccccc2S1(=O)=O)NCCc1ccc(F)cc1	.	3	11	.	3	4
COc1ccc(CCNC(=O)c2ccc3c(=O)n4c(nc3c2)CCC4)cc1OC	.	.	-3	.	0	.
Cc1nc(N2C(=O)C(=O)/C(=C(/O)c3ccccc3)C2c2ccco2)sc1C (stereo unspecified)	9	0	-16	-4	-2	11
N#Cc1ccccc1OCC(=O)N(C1CCCCC1)C1CCS(=O)(=O)C1 (stereo unspecified)	.	-20	-19	.	0	1
Cc1ccccc1Cn1nnc(-c2ccc(F)cc2)n1	8	93*	5	.	4	-1
O=C(CSc1ccc2nnc(CCNC(=O)c3ccccc3)n2n1)Nc1ccc(F)cc1F	19	9	4	.	1	11
CCOC(=O)C1=C(C2=CCCCC2)c2ccc(OC)cc2N(S(=O)(=O)C(F)(F)F)C1C(=O)OCC (stereo unspecified)	.	.	.	.	1	.
